Assay results: ChEMBL document CHEMBL2390847, “Synthesis and biological evaluation of novel phosphatidylinositol 3-kinase inhibitors: Solubilized 4-substituted benzimidazole analogs of 2-(difluoromethyl)-1-[4,6-di(4-morpholinyl)-1,3,5-triazin-2-yl]-1H-benzimidazole (ZSTK474)” (Eur J Med Chem, 2013)
pIC50: −log10 of the molar value.

Tests used:
[1] = Aqueous solubility of the compound in water by HPLC analysis; format: physicochemical
How it was run: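 Solid mixed with water to make 2 mM, sonicated 15 min, centrifuged; supernatant diluted 2-fold, recentrifuged, analysed by C18 HPLC (acetonitrile/45 mM ammonium formate pH 3.5 gradient); peak area compared with DMSO standard.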

PI3K p110 beta/p85 alpha = PI3K p110 beta/p85 alpha (Homo sapiens, UniProt P42338); assay: Inhibition of recombinant PI3K p110beta/p85alpha (unknown origin) using phosphotidylinositol as susbstrate after 1 hr by thin layer paper chromatographic analysis in presence of [gamma-33P]ATP; format: protein-complex assay
Chain of PI3K p110 beta/p85 alpha (P27986 whole entry): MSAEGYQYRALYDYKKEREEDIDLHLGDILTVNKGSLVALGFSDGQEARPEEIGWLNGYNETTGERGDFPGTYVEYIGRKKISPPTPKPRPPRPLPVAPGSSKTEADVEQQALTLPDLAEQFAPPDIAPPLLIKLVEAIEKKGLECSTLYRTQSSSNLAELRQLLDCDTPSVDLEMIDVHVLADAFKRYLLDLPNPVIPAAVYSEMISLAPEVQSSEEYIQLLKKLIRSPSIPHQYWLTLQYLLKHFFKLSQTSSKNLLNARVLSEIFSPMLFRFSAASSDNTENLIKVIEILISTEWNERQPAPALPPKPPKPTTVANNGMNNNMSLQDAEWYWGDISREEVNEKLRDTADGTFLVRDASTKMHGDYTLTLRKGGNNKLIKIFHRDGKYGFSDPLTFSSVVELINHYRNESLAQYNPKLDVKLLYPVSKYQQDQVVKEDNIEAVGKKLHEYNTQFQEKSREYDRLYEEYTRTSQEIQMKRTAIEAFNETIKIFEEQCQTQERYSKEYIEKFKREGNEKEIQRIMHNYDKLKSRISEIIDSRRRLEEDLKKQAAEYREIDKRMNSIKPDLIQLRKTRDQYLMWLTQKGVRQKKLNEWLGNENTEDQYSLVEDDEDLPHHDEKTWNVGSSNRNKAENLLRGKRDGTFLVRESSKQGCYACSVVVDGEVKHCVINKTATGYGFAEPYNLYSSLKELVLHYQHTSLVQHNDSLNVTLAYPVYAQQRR
Chain of PI3K p110 beta/p85 alpha (P42338 whole entry): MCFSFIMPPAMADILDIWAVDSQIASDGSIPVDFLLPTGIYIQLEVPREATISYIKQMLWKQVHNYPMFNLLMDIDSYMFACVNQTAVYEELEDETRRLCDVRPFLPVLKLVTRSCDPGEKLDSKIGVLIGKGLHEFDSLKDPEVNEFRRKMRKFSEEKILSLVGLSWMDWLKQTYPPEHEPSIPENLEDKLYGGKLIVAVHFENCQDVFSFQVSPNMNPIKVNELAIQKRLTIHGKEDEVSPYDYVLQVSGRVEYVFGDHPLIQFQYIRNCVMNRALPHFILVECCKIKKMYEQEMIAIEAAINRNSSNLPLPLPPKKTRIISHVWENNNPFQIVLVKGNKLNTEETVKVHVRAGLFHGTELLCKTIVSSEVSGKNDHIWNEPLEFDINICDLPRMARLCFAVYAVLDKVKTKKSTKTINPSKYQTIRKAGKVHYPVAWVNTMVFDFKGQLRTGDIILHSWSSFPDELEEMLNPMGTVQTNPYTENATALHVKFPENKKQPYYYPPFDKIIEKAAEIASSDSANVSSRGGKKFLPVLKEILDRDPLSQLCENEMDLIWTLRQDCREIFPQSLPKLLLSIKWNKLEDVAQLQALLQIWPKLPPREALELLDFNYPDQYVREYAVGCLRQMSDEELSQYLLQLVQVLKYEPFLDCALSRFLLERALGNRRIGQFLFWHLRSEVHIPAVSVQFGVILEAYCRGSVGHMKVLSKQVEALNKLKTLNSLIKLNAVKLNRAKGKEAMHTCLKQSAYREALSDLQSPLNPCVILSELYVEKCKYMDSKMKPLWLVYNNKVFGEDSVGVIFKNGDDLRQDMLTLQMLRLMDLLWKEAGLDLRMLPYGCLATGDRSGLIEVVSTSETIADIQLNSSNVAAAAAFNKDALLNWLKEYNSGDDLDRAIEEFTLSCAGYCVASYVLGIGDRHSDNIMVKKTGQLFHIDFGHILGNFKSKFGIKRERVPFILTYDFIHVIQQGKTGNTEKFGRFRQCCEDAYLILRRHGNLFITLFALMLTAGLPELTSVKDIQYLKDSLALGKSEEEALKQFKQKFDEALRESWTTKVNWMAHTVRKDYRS

[2] = Cytotoxicity against human NZOV9 cells expressing PI3K p110alpha Y1021C mutant assessed as growth inhibition after 5 days by [3H]-thymidine incorporation assay; format: functional, cell-based
How it was run: (§1)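 NZB5 (medulloblastoma, wild-type p110α) and NZOV9 (ovarian endometrioid adenocarcinoma, Y1021C p110α) cells cultured with drug for 5 days; proliferation by [³H]-thymidine incorporation at end; IC50 as 50% inhibition versus controls, averaged over at least two determinations.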

[3] = Cytotoxicity against human NZB5 cells expressing wild type PI3K p110alpha assessed as growth inhibition after 5 days by [3H]-thymidine incorporation assay; format: functional, cell-based; how it was run: as §1
[4] = target: PI3-kinase p110-alpha/p85-alpha (Homo sapiens, UniProt P42336); assay: Inhibition of recombinant PI3K p110alpha/p85alpha (unknown origin) using phosphotidylinositol as susbstrate after 1 hr by thin layer paper chromatographic analysis in presence of [gamma-33P]ATP; format: protein-complex assay
Chain of PI3-kinase p110-alpha/p85-alpha (P27986 whole entry): as the sequence (P27986 whole entry) above
Chain of PI3-kinase p110-alpha/p85-alpha (P42336 whole entry): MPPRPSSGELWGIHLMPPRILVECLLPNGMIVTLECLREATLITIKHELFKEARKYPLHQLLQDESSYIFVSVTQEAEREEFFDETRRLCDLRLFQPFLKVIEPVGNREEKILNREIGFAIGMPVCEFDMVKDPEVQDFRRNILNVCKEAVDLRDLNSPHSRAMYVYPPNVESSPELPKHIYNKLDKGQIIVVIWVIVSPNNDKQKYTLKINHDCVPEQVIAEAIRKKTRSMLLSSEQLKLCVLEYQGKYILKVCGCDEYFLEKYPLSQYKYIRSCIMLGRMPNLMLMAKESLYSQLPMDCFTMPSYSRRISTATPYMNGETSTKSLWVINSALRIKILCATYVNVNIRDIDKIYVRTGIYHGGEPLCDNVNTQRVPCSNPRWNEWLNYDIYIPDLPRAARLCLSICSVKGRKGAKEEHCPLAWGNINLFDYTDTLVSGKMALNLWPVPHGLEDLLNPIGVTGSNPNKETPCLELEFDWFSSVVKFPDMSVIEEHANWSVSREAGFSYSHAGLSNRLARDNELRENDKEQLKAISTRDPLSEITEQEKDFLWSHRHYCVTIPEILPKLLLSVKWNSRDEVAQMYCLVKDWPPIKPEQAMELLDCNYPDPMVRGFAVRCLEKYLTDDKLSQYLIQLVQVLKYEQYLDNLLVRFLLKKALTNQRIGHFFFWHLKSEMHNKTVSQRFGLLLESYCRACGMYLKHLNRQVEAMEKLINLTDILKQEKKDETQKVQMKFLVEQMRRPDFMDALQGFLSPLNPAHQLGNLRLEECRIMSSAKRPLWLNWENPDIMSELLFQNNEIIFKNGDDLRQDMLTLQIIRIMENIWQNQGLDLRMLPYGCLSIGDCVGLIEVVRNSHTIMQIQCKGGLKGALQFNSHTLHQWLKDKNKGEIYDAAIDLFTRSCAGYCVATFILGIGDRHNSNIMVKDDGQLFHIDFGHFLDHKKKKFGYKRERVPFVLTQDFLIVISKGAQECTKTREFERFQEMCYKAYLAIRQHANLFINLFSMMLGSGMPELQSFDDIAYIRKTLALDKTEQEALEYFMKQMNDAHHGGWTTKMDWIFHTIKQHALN

[5] = target: PI3-kinase p110-delta/p85-alpha (Homo sapiens, UniProt O00329); assay: Inhibition of recombinant PI3K p110delta/p85alpha (unknown origin) using phosphotidylinositol as susbstrate after 1 hr by thin layer paper chromatographic analysis in presence of [gamma-33P]ATP; format: protein-complex assay
Chain of PI3-kinase p110-delta/p85-alpha (P27986 whole entry, canonical isoform): as the sequence (P27986 whole entry) above
Chain of PI3-kinase p110-delta/p85-alpha (O00329 whole entry, canonical isoform): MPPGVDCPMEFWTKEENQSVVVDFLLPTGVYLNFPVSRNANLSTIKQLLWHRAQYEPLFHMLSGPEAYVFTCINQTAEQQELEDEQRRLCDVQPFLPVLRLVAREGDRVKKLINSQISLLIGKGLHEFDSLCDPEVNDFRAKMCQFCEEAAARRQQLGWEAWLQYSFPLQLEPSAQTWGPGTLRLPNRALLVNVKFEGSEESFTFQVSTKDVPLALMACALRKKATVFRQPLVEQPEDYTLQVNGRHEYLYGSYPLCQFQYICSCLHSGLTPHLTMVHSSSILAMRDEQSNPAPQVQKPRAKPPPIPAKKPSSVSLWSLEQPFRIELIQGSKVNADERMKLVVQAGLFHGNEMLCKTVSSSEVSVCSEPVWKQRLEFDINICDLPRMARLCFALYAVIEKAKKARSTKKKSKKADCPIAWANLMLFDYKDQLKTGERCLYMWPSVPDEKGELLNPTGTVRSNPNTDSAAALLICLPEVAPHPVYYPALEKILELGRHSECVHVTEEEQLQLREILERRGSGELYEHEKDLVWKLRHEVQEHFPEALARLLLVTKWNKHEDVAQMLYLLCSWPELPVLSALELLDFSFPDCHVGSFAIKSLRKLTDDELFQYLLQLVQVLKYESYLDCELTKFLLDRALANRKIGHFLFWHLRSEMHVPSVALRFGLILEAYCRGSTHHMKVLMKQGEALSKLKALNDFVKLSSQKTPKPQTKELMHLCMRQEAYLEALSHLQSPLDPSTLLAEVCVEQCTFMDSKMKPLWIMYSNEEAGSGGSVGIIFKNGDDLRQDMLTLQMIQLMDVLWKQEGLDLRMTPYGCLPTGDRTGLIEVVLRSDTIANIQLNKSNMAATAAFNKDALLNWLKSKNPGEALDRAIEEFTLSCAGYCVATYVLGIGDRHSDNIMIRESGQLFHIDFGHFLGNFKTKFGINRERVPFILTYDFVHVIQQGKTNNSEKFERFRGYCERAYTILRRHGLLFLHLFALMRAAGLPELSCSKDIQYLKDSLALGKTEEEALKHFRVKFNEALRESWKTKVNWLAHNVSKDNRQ

[6] = target: T1, Phosphatidylinositol 4,5-bisphosphate 3-kinase catalytic subunit alpha isoform (Homo sapiens, UniProt P42336, H1047R); assay: Inhibition of PI3K p110alpha H1047R mutant in human HCT116 cells assessed as inhibition of AKT/PKB phosphorylation at Thr308 incubated for 15 mins prior to insulin stimulation measured after 5 mins by immunoblot analysis; format: cell-based, HCT-116
T1 sequence (P42336 whole entry H1047R, canonical isoform): as the sequence (P42336 whole entry) above, with H1047R counted along it

Mus musculus [7] = assay: Toxicity in rag1-deficient mouse xenografted with human U87MG cells assessed as mortality without preceding sings of toxicity at 60 mg/kg, ip qd after 14 days relative to control; format: organism-based, U-87MG ATCC; parameters: dose 60 mg/kg, route intraperitoneal; conditions: in vivo, 336 h
[8] = Half life in C57 mouse at 10 mg/kg, ip; format: ADME, organism-based; parameters: dose 10 mg/kg, route intraperitoneal; conditions: in vivo
How it was run: (§2)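 Male specific pathogen-free age-matched C57 mice; single 10 mg/kg i.p. dose in 10% EtOH; animals culled at multiple time points; blood by cardiac puncture into EDTA, plasma separated by centrifugation, protein precipitated in MeOH.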

[9] = Cmax in C57 mouse at 10 mg/kg, ip; format: ADME, organism-based; parameters: dose 10 mg/kg, route intraperitoneal; conditions: in vivo; how it was run: as §2
[10] = target: T1, Phosphatidylinositol 4,5-bisphosphate 3-kinase catalytic subunit alpha isoform; assay: Inhibition of PI3K p110alpha H1047R mutant in human HCT116 cells assessed as inhibition of AKT/PKB phosphorylation at Ser473 incubated for 15 mins prior to insulin stimulation measured after 5 mins by immunoblot analysis; format: cell-based, HCT-116
[11] = Tmax in C57 mouse at 10 mg/kg, ip; format: ADME, organism-based; parameters: dose 10 mg/kg, route intraperitoneal; conditions: in vivo; how it was run: as §2
[12] = Antitumor activity against human U87MG cells xenografted in rag1-deficient mouse assessed as tumor growth inhibition at 60 mg/kg, ip qd measured after 7 days relative to control; conditions: U-87 MG, 168 h, read-out: TGI
[13] = AUC (infinity) in C57 mouse at 10 mg/kg, ip; format: ADME, organism-based; parameters: dose 10 mg/kg, route intraperitoneal, time infinity; conditions: plasma; how it was run: as §2
Mus musculus [14] = assay: Toxicity in rag1-deficient mouse xenografted with human U87MG cells assessed as body weight loss at 60 mg/kg, ip qd after 14 days relative to control; format: organism-based, U-87MG ATCC; parameters: dose 60 mg/kg, route intraperitoneal; conditions: in vivo, 336 h
[15] = Antitumor activity against human U87MG cells xenografted in rag1-deficient mouse assessed as tumor growth inhibition at 15 mg/kg, ip qd measured after 7 days relative to control; conditions: U-87 MG, 168 h, read-out: TGI
Mus musculus [16] = assay: Toxicity in rag1-deficient mouse xenografted with human U87MG cells assessed as body weight loss at 15 mg/kg, ip qd after 14 days relative to control; format: organism-based, U-87MG ATCC; parameters: dose 15 mg/kg, route intraperitoneal; conditions: in vivo, 336 h
Mus musculus [17] = assay: Toxicity in rag1-deficient mouse xenografted with human U87MG cells assessed as body weight loss at 40 mg/kg, ip qd after 14 days relative to control; format: organism-based, U-87MG ATCC; parameters: dose 40 mg/kg, route intraperitoneal; conditions: in vivo, 336 h
Mus musculus [18] = assay: Toxicity in rag1-deficient mouse xenografted with human U87MG cells assessed as mortality at 40 mg/kg, ip qd after 14 days relative to control; format: organism-based, U-87MG ATCC; parameters: dose 40 mg/kg, route intraperitoneal; conditions: in vivo, 336 h
How it was run: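 Female specific-pathogen-free Rag1−/− mice given 5 × 10⁶ U87MG cells s.c. in PBS on the right flank. Dosing started 3–4 weeks later, once tumors averaged about 8 mm. Drug was given i.p. daily for 14 days at 10 mL/kg as free base, in 10% DMSO, 15% Cremophor EL, 15% EtOH and 60% saline. Bodyweight and tumor volume were recorded every 2–3 days.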

[19] = Antitumor activity against human U87MG cells xenografted in rag1-deficient mouse assessed as tumor growth inhibition at 40 mg/kg, ip qd measured after 7 days relative to control; conditions: U-87 MG, 168 h, read-out: TGI

Compound | pIC50 (PI3K p110 beta/p85 alpha) | pIC50 [2] | pIC50 [3] | pIC50 [4] | pIC50 [5] | other results
CN(C)CCCOc1cccc2c1nc(C(F)F)n2-c1nc(N2CCOCC2)nc(N2CCOCC2)n1.Cl |  |  |  |  |  | solubility [1]: 25 mg/mL
FC(F)c1nc2c(OCCN3CCOCC3)cccc2n1-c1nc(N2CCOCC2)nc(N2CCOCC2)n1 | 6.82 | 7.15 | 6.98 | 6.89 | 7.28 | 
NCCCOc1cccc2c1nc(C(F)F)n2-c1nc(N2CCOCC2)nc(N2CCOCC2)n1 | 7.12 | 8.05 | 7.49 | 7.55 | 7.55 | 
CN(C)CCCOc1cccc2c1nc(C(F)F)n2-c1nc(N2CCOCC2)nc(N2CCOCC2)n1 | 8.14 | 7.40 | 6.77 | 7.96 | 8.35 | pIC50 [6]: 7.13; Activity (Mus musculus [7]): Toxic; half-life [8]: 93.6 min; Cmax [9]: 1940 nM; pIC50 [10]: 7.44; Tmax [11]: 15 min; inhibition in vivo at 60 mg/kg [12]: 56.3%; AUC(0-inf) [13]: 2.59 µM·h; Activity (Mus musculus [14]): 5%
FC(F)c1nc2c(OCCCN3CCOCC3)cccc2n1-c1nc(N2CCOCC2)nc(N2CCOCC2)n1 | 7.12 | 7.52 | 7.22 | 7.54 | 7.74 | 
CN(C)CC(O)COc1cccc2c1nc(C(F)F)n2-c1nc(N2CCOCC2)nc(N2CCOCC2)n1 (stereo not given) | 7.52 | 6.96 | 6.48 | 7.48 | 7.89 | 
OC(COc1cccc2c1nc(C(F)F)n2-c1nc(N2CCOCC2)nc(N2CCOCC2)n1)CN1CCOCC1 (stereo not given) | 7.28 | 7.60 | 7.27 | 7.39 | 8.26 | 
CN(C)CCNc1cccc2c1nc(C(F)F)n2-c1nc(N2CCOCC2)nc(N2CCOCC2)n1 | 7.14 | 6.96 | 6.70 | 6.76 | 7.82 | 
NCC(=O)Nc1cccc2c1nc(C(F)F)n2-c1nc(N2CCOCC2)nc(N2CCOCC2)n1 | 6.13 | 7.22 | 6.85 | 6.92 | 7.28 | 
CN(C)CC(=O)Nc1cccc2c1nc(C(F)F)n2-c1nc(N2CCOCC2)nc(N2CCOCC2)n1 | 5.98 | 7.30 | 7.30 | 6.42 | 7.00 | 
NCCC(=O)Nc1cccc2c1nc(C(F)F)n2-c1nc(N2CCOCC2)nc(N2CCOCC2)n1 | 5.52 | 6.92 | 6.36 | 6.07 | 6.68 | 
CN(C)CCC(=O)Nc1cccc2c1nc(C(F)F)n2-c1nc(N2CCOCC2)nc(N2CCOCC2)n1 | 5.90 | 6.85 | 6.54 | 6.31 | 6.95 | 
OCC(O)COc1cccc2c1nc(C(F)F)n2-c1nc(N2CCOCC2)nc(N2CCOCC2)n1 (stereo not given) | 7.62 | 7.60 | 7.59 | 7.92 | 8.33 | 
NCCOc1cccc2c1nc(C(F)F)n2-c1nc(N2CCOCC2)nc(N2CCOCC2)n1 | 6.89 | 7.66 | 7.28 | 7.77 | 7.70 | 
CN(C)CCOc1cccc2c1nc(C(F)F)n2-c1nc(N2CCOCC2)nc(N2CCOCC2)n1 | 6.98 | 6.82 | 6.35 | 7.46 | 7.72 | 
O=C(O)COc1cccc2c1nc(C(F)F)n2-c1nc(N2CCOCC2)nc(N2CCOCC2)n1 | 6.56 | 5.47 | 5.07 | 7.28 | 7.41 | 
OCCOc1cccc2c1nc(C(F)F)n2-c1nc(N2CCOCC2)nc(N2CCOCC2)n1 | 7.80 | 7.22 | 7.22 | 8.28 | 8.59 | 
OCCCOc1cccc2c1nc(C(F)F)n2-c1nc(N2CCOCC2)nc(N2CCOCC2)n1 | 6.77 | 7.74 | 7.15 | 8.00 | 7.66 | 
Cn1c(=O)n(-c2ccc(C(C)(C)C#N)cc2)c2c3cc(-c4cnc5ccccc5c4)ccc3ncc21 [DACTOLISIB] |  |  |  |  |  | inhibition in vivo at 15 mg/kg [15]: 60.3%; Activity (Mus musculus [16]): 5%
FC(F)c1nc2ccccc2n1-c1nc(N2CCOCC2)nc(N2CCOCC2)n1 [ZSTK-474] |  |  |  |  |  | Activity (Mus musculus [17]): 19%; Activity (Mus musculus [18]): Toxic; inhibition in vivo at 40 mg/kg [19]: 67.6%
